Measurements reported in ChEMBL document CHEMBL4020842, “Discovery of N1-(4-((7-Cyclopentyl-6-(dimethylcarbamoyl)-7 H-pyrrolo[2,3- d]pyrimidin-2-yl)amino)phenyl)- N8-hydroxyoctanediamide as a Novel Inhibitor Targeting Cyclin-dependent Kinase 4/9 (CDK4/9) and Histone Deacetlyase1 (HDAC1) against Malignant Cancer” (J Med Chem, 2018).
The source made the active and inactive calls. The calls are words filed in the database; no cut-off is given here.

Legend:
A549 [1] = assay: Induction of apoptosis in human A549 cells assessed as necrotic cells at 10 uM after 48 hrs by annexin V-FITC/propidium iodide staining based flow cytometry (reference value: […]%); assay type: functional
NCI-H460 [2] = assay: Induction of apoptosis in human NCI-H460 cells assessed as late apoptotic cells at 1 uM after 48 hrs by annexin V-FITC/propidium iodide staining based flow cytometry (reference value: 1.29%); assay type: functional
T47D [3] = assay: Induction of apoptosis in human T47D cells assessed as late apoptotic cells at 5 uM after 48 hrs by annexin V-FITC/propidium iodide staining based flow cytometry (reference value: 6.16%); assay type: functional
MDA-MB-231 [4] = assay: Induction of apoptosis in human MDA-MB-231 cells assessed as early apoptotic cells at 1 uM after 48 hrs by annexin V-FITC/propidium iodide staining based flow cytometry (reference value: 0.4%); assay type: functional
MDA-MB-231 [5] = assay: Induction of apoptosis in human MDA-MB-231 cells assessed as late apoptotic cells at 10 uM after 48 hrs by annexin V-FITC/propidium iodide staining based flow cytometry (reference value: 1.53%); assay type: functional
Hep 3B2 [6] = assay: Cell cycle arrest in human Hep3B cells assessed as decrease in S-phase at 625 nM after 24 hrs by propidium iodide staining based flow cytometry; assay type: functional
Outline: (§1)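 Cells were exposed for 24 h to a range of concentrations (625 nM, 2.5 and 10 µM), with DMSO vehicle as control. They were then stained with propidium iodide and analysed by flow cytometry to obtain the percentages of cells in G0/G1, S and G2 phases.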

Hep 3B2 [7] = assay: Cell cycle arrest in human Hep3B cells assessed as accumulation at G0/G1 phase at 625 nM after 24 hrs by propidium iodide staining based flow cytometry; assay type: functional; outline: as §1
A549 [8] = assay: Cytotoxicity against human A549 cells assessed as reduction in cell viability after 72 hrs by CCK8 assay; assay type: functional, cell-based; settings: A549, 72 h
NCI-H460 [9] = assay: Cell cycle arrest in human NCI-H460 cells assessed as decrease in S-phase at 625 nM after 24 hrs by propidium iodide staining based flow cytometry; assay type: functional; outline: as §1
T47D [10] = assay: Cell cycle arrest in human T47D cells assessed as accumulation at G0/G1 phase at 625 nM after 24 hrs by propidium iodide staining based flow cytometry; assay type: functional; outline: as §1
T47D [11] = assay: Cell cycle arrest in human T47D cells assessed as accumulation at G2 phase at 2.5 to 10 uM after 24 hrs by propidium iodide staining based flow cytometry; assay type: functional; outline: as §1
MDA-MB-231 [12] = assay: Cell cycle arrest in human MDA-MB-231 cells assessed as accumulation at G0/G1 phase at 625 nM after 24 hrs by propidium iodide staining based flow cytometry; assay type: functional; outline: as §1
[13] = molecular target: CDK9/cyclin T1 (Homo sapiens) (UniProt O60563+P50750); assay: Inhibition of recombinant human full length C-terminal 6His-tagged CDK9/Cyclin-T1 co-expressed in baculovirus infected sf21 cells at 1 uM using PDKtide substrate in presence of [gamma33P]ATP after 10 mins by scintillation counting method relative to control
[14] = molecular target: Cyclin-dependent kinase 2/cyclin E1 (Homo sapiens) (UniProt P24864+P24941); assay: Inhibition of recombinant human full length C-terminal 6His-tagged CDK2/N-terminal GST-tagged Cyclin-E co-expressed in baculovirus infected sf21 cells at 1 uM using histone H1 substrate in presence of [gamma33P]ATP after 10 mins by scintillation counting method relative to control
Hep 3B2 [15] = assay: Cytotoxicity against human Hep3B cells assessed as reduction in cell viability after 72 hrs by CCK8 assay
HepG2 [16] = assay: Cytotoxicity against human HepG2 cells assessed as reduction in cell viability after 72 hrs by CCK8 assay; assay type: functional, cell-based; settings: HepG2, 72 h
MDA-MB-468 = assay: Cytotoxicity against human MDA-MB-468 cells assessed as reduction in cell viability after 72 hrs by CCK8 assay; assay type: functional, cell-based; settings: MDA-MB-468, 72 h
CDK4/Cyclin D3 = CDK4/Cyclin D3 (Homo sapiens, UniProt P11802); assay: Inhibition of recombinant human full length N-terminal GST-tagged CDK4/Cyclin-D3 co-expressed in baculovirus infected sf21 cells using Rb substrate in presence of [gamma33P]ATP after 10 mins by scintillation counting method
Chain of CDK4/Cyclin D3 (P11802 whole entry): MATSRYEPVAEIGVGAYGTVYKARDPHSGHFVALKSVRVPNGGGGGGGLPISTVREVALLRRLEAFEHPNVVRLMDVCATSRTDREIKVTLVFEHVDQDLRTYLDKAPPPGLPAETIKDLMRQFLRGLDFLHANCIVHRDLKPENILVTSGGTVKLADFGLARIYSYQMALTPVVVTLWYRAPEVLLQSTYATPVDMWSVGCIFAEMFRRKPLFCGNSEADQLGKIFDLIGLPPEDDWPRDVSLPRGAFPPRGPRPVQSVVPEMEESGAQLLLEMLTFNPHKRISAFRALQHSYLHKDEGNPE
Chain of CDK4/Cyclin D3 (P30281 whole entry, further chain): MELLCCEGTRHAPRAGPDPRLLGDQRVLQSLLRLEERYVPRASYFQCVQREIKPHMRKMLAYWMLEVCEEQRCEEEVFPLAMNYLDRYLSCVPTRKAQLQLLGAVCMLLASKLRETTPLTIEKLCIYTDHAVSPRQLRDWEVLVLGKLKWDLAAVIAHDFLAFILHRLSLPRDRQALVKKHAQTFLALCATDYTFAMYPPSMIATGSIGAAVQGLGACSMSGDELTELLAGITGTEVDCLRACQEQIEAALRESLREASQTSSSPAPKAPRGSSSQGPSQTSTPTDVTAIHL

HepG2 [17] = assay: Induction of apoptosis in human HepG2 cells assessed as necrotic cells at 1 uM after 48 hrs by annexin V-FITC/propidium iodide staining based flow cytometry (reference value: 2.32%); assay type: functional
Hep 3B2 [18] = assay: Induction of apoptosis in human Hep3B cells assessed as live cells at 5 uM after 48 hrs by annexin V-FITC/propidium iodide staining based flow cytometry (reference value: 97.9%); assay type: functional
HepG2 [19] = assay: Induction of apoptosis in human HepG2 cells after 48 hrs by annexin V-FITC/propidium iodide staining based flow cytometry; assay type: functional, cell-based
Hep 3B2 [20] = assay: Induction of apoptosis in human Hep3B cells after 48 hrs by annexin V-FITC/propidium iodide staining based flow cytometry; assay type: functional, cell-based
MDA-MB-231 [21] = assay: Downregulation of CDK4 protein expression in human MDA-MB-231 cells after 48 hrs by Western blot method; assay type: functional, cell-based
Outline: (§2)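 Treated cells were lysed and CDK4 and cyclin D1 protein levels were assessed by Western blot.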

MDA-MB-231 [22] = assay: Downregulation of Cyclin-D1 protein expression in human MDA-MB-231 cells after 48 hrs by Western blot method; assay type: functional, cell-based; outline: as §2
NCI-H460 [23] = assay: Downregulation of Cyclin-D1 protein expression in human NCI-H460 cells after 48 hrs by Western blot method; assay type: functional, cell-based; outline: as §2
Histone deacetylase 1 [24] = molecular target: T1, Histone deacetylase 1 (Homo sapiens, UniProt Q13547); assay: Inhibition of HDAC1 in human MDA-MB-231 cells assessed as increase in acetylated-histone H3 level at 1 to 5 uM after 48 hrs by Western blot method; assay type: cell-based
T1 sequence (Q13547 whole entry): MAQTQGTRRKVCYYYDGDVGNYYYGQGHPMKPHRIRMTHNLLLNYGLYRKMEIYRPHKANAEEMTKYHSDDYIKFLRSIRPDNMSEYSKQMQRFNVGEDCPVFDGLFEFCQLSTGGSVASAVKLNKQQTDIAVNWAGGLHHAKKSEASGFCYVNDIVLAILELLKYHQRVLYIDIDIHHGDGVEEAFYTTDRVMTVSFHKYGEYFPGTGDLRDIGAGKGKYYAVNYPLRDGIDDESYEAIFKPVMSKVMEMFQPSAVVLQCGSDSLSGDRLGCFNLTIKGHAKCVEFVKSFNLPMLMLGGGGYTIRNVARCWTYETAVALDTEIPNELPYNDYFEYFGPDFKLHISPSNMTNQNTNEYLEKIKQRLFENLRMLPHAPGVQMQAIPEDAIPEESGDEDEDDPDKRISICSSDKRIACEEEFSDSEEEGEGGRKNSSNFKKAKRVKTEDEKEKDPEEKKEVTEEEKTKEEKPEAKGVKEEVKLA

Histone deacetylase 1 [25] = molecular target: T1, Histone deacetylase 1; assay: Inhibition of HDAC1 in human T47D cells assessed as increase in acetylated-histone H3 level at 1 to 5 uM after 48 hrs by Western blot method; assay type: cell-based
HepG2 [26] = assay: Induction of apoptosis in human HepG2 cells assessed as caspase-3 cleavage after 48 hrs by Western blot method; assay type: functional, cell-based
Outline: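 Cells were treated with or without compound and control for 48 h, then lysed. Bcl-2 and cleaved caspase 3 were assessed by Western blot.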

[27] = Half life in Sprague-Dawley rat at 20 mg/kg, iv administered as single dose by HPLC analysis; assay type: ADME, organism-based; settings: in vivo
[28] = AUC (0 to infinity) in Sprague-Dawley rat at 20 mg/kg, ip administered as single dose by HPLC analysis; assay type: ADME, organism-based; parameters: dose 20 mg/kg, time infinity, route intraperitoneal; settings: in vivo
[29] = Cmax in Sprague-Dawley rat at 20 mg/kg, ip administered as single dose by HPLC analysis; assay type: ADME, organism-based; parameters: dose 20 mg/kg, route intraperitoneal; settings: in vivo
4T1 [30] = assay: Antitumor activity against mouse Fluc-labeled 4T1 cells implanted in Balb/c mouse assessed as tumor growth inhibition at 90 mg/kg, ip administered daily for 18 days measured after 8 to 25 days by bioluminescence assay relative to control; assay type: functional; settings: 4T1, ip, read-out: TGI
Outline: (§3)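 Luciferase (Fluc) reporter introduced into 4T1 cells by lentiviral transduction. Cells implanted orthotopically into mammary fat pads of female BALB/c mice aged 6–8 weeks. Once tumours averaged 100 mm3, dosing was daily by IP injection. Bioluminescence imaging was done at days 8 and 25 to reflect viable tumour cell number. Tumour weight was recorded at study end.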

4T1 [31] = assay: Antitumor activity against mouse Fluc-labeled 4T1 cells implanted in Balb/c mouse assessed as reduction in tumor weight at 90 mg/kg, ip administered daily for 18 days measured after 8 to 25 days; assay type: functional, organism-based; outline: as §3

CN(C)C(=O)c1cc2cnc(Nc3ccc(NC(=O)CCCCCCC(=O)NO)cc3)nc2n1C1CCCC1
Activity (A549 [1]): 6.38% | Activity (NCI-H460 [2]): 1.48% | Activity (T47D [3]): 8.44% | Activity (MDA-MB-231 [4]): 0.78% | Activity (MDA-MB-231 [5]): 6.59% | Activity (Hep 3B2 [6]): Active | Activity (Hep 3B2 [7]): Active | IC50 (A549 [8]): 1330 nM | Activity (NCI-H460 [9]): Active | Activity (T47D [10]): Active | Activity (T47D [11]): Active | Activity (MDA-MB-231 [12]): Active | inhibition [13]: 97% | inhibition [14]: 66% | IC50 (Hep 3B2 [15]): 1240 nM | IC50 (HepG2 [16]): 3370 nM | IC50 (MDA-MB-468): 1820 nM | IC50 (CDK4/Cyclin D3): 8.8 nM | Activity (HepG2 [17]): 3.95% | Activity (Hep 3B2 [18]): 81% | Activity (HepG2 [19]): Dose-dependent effect | Activity (Hep 3B2 [20]): Dose-dependent effect | Activity (MDA-MB-231 [21]): Dose-dependent effect | Activity (MDA-MB-231 [22]): Dose-dependent effect | Activity (NCI-H460 [23]): Dose-dependent effect | inhibition (Histone deacetylase 1 [24]): Active | inhibition (Histone deacetylase 1 [25]): Active | Activity (HepG2 [26]): Active | half-life [27]: 10.8 h | AUC(0-inf) [28]: 2130 ng·h/mL | Cmax [29]: 360 ng/mL | inhibition in vivo at 90 mg/kg (4T1 [30]): 78.4% | Activity (4T1 [31]): Active
